Measured values of several laboratories.
Protocols differ between the studies behind these lines.
Target: Interleukin-1 receptor-associated kinase 4 (IRAK4, Homo sapiens, UniProt Q9NWZ3)
Residues used in one study (Q9NWZ3 1-460): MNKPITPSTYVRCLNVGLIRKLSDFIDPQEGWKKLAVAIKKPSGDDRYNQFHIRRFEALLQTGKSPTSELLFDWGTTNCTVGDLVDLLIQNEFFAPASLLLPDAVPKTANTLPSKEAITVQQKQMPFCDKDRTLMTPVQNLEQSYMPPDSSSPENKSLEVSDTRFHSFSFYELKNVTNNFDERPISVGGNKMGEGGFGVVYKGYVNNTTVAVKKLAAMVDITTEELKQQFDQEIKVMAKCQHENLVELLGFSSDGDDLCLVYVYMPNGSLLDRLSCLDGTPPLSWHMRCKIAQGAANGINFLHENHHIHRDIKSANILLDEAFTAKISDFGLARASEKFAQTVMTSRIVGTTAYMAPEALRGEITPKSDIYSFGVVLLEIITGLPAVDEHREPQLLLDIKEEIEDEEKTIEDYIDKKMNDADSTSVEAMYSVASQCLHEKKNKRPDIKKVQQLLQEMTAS

CN1CCN(C(=O)c2ccc(NC(=O)Nc3ccc(N(C)c4ccnc(Nc5ccc(CS(C)(=O)=O)cc5)n4)cc3)cc2)CC1 — remaining binding (binding; 1 µM): 52%
C#Cc1cc(-c2cc(Nc3nc(N[C@@H](C)c4ccc(F)cn4)ncc3Cl)n[nH]2)ccc1C=O — inhibition (enzyme activity, inhibitor; 0.2 µM): 10.1%
Cc1ccc(NC(=O)c2ccnc(C(F)(F)F)c2)cc1-c1cc(OCCO)nc(N2CCOCC2)c1 — remaining binding (binding; 1 µM): 100%
CS(=O)(=NC#N)c1ccccc1Nc1nc(Nc2ccc(CO)nc2)ncc1Cl (centres unmarked) — remaining activity (enzyme activity, inhibitor, radiometric; 1 µM): 3.01%
Cc1cc(O)c(-c2ccc([C@@H](C)CN(C)C)cc2)c2c1[nH]c(=O)c1sccc12 — inhibition (enzyme activity, inhibitor; 0.1 µM): 1.9%
CS(=O)(=O)c1ccccc1Nc1nc(Nc2ccnc(CO)c2)ncc1Cl — remaining activity (enzyme activity, inhibitor, radiometric; 1 µM): 13.4%
C=CC(=O)N1CCC[C@@H](n2nc(-c3ccc(Oc4ccccc4)cc3)c3c(N)ncnc32)C1 — inhibition (enzyme activity, inhibitor; 1 µM): 22%
C1=C/COCc2cc(ccc2OCCN2CCCC2)Nc2nccc(n2)-c2cccc(c2)COC/1 — remaining signal (cell-free assay; 0.1 µM): 56%
C#Cc1cnc(Nc2ccc(CO)nc2)nc1Nc1ccccc1S(C)(=O)=NC#N (centres unmarked) — remaining activity (enzyme activity, inhibitor, radiometric; 1 µM): 0.79%
CCCCC(=O)Nc1ccc(-c2ccc3ncn(CCC)c(=O)c3c2)cn1 — remaining binding (binding, competition with immobilised ligand; 0.5 µM): 93%
CC#CC(=O)N1CCC[C@H]1c1nc(-c2ccc(C(=O)Nc3ccccn3)cc2)c2c(N)nccn12 — inhibition (enzyme activity, inhibitor; 1 µM): 16%
